# Measurements published in ChEMBL document CHEMBL4433215, “SAR Studies and Biological Characterization of a Chromen-4-one Derivative as an Anti-Trypanosoma brucei Agent” (ACS Med Chem Lett, 2019).
# What was measured:
# [1] = system: Trypanosoma brucei; test: Antitrypanosomal activity against Trypanosoma brucei bloodstream form assessed as parasite growth inhibition at 10 uM after 72 hrs by resazurin dye-based assay relative to control; assay type: functional; details: read-out: GI
# Summary of the method: (§1)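 T. brucei bloodstream forms were screened first. Compounds giving over 70% parasite growth inhibition then went to a full dose–response curve to derive EC50. Pentamidine was the reference.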
# [2] = system: Trypanosoma brucei; test: Antitrypanosomal activity against Trypanosoma brucei bloodstream form after 72 hrs by resazurin dye-based assay relative to control; assay type: functional, organism-based; summary of the method: as §1
# [3] = Cytotoxicity against human THP1 cells by MTT assay; assay type: cell-based, THP-1
# [4] = Selectivity index, ratio of CC50 for cytotoxicity against human THP1 cells to EC50 for antitrypanosomal activity against Trypanosoma brucei bloodstream form; assay type: toxicity, cell-based; details: read-out: Ratio CC50/EC50
# [5] = molecular target: T1, Voltage-gated inwardly rectifying potassium channel KCNH2 (Homo sapiens, UniProt Q12809); test: Inhibition of human ERG at 10 uM after 2 hrs by fluorescence polarization assay
# T1 sequence (Q12809 whole entry): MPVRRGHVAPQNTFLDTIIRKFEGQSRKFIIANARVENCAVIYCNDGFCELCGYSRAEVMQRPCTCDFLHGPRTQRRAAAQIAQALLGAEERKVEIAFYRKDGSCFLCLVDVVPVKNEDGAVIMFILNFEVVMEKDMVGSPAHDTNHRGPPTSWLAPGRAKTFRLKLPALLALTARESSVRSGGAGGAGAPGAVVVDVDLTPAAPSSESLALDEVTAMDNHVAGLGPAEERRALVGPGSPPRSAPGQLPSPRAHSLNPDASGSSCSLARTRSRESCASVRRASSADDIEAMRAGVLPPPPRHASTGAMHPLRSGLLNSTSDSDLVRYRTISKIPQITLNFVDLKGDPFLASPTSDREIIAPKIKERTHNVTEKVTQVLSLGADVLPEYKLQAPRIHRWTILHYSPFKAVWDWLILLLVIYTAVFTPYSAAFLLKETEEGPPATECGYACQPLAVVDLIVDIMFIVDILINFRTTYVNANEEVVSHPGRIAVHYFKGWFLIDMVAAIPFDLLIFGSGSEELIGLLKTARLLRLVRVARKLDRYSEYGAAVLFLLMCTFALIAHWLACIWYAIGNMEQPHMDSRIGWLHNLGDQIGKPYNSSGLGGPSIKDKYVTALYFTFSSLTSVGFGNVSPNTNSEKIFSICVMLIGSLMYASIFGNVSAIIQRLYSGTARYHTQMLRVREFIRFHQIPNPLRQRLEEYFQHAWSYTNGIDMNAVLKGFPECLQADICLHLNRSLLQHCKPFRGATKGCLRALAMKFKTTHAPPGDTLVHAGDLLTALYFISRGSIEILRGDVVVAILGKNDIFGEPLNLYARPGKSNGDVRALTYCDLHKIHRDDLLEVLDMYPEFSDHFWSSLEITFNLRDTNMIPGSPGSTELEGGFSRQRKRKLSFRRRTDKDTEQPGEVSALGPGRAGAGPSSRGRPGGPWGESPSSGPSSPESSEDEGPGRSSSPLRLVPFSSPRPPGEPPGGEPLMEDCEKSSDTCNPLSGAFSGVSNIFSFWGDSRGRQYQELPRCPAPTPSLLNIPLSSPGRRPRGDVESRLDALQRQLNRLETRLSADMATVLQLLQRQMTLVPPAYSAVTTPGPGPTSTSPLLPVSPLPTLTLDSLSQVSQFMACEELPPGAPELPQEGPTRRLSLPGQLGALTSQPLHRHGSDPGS
# Summary of the method: (§2)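 Single-concentration screen at 10 μM within an early in vitro ADME-tox panel, covering cytotoxicity in A549 cells and hERG inhibition.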
# [6] = system: 786-0; test: Mitochondrial toxicity in human 786-O cells at 10 uM after 6 hrs by MitoTracker Red chloromethyl-X-rosamine based assay; assay type: cell-based; details: 786-0, 6 h
# [7] = Cytotoxicity against human A549 cells assessed as cell growth at 10 uM after 48 hrs by cell-titer-Glo assay relative to control; assay type: cell-based; details: read-out: Activity; summary of the method: as §2
# [8] = system: hERG; test: Selectivity ratio of IC50 for inhibition of human ERG to EC50 for antitrypanosomal activity against Trypanosoma brucei bloodstream form; assay type: toxicity; details: read-out: Ratio IC50/EC50
# [9] = molecular target: T2, Albumin (Homo sapiens, UniProt P02768); test: Binding affinity to HSA assessed as monomer/HSA equilibrium binding constant at 11.25 uM by spectroflurometry; assay type: ADME; details: isolated protein
# T2 sequence (P02768 whole entry): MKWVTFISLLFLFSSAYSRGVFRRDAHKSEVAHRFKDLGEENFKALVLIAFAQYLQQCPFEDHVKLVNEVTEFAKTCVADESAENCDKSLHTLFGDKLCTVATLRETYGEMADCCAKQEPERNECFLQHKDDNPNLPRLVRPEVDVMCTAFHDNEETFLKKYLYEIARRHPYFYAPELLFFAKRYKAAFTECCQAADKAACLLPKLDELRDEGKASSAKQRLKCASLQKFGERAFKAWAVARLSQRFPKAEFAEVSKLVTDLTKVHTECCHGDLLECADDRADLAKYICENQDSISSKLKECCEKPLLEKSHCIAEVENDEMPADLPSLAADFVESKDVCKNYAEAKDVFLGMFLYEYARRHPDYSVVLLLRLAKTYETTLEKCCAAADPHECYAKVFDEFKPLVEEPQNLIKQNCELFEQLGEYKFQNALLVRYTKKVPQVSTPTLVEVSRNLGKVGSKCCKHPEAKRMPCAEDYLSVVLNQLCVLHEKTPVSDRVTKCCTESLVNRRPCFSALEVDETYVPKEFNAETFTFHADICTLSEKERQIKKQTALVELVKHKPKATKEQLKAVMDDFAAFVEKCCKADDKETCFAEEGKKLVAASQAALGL
# Summary of the method: (§3)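 Compound in aqueous phosphate buffer, pH 8, at 1.25 to 11.25 μM. Absorption and fluorescence emission spectra were recorded without and with human serum albumin (HSA), with HSA added stepwise. The monomer/dimer equilibrium constant was obtained by fitting the absorption data at 20 °C.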
# [10] = molecular target: T1, Voltage-gated inwardly rectifying potassium channel KCNH2; test: Inhibition of human ERG after 2 hrs by fluorescence polarization assay
# [11] = molecular target: T2, Albumin; test: Binding affinity to HSA assessed as emission maxima for aggregate at 1.25 uM to 11.25 uM by spectroflurometry; assay type: ADME; details: isolated protein; summary of the method: as §3
# [12] = molecular target: T2, Albumin; test: Binding affinity to HSA assessed as emission maxima for HSA-complexed monomer at 1.25 uM to 11.25 uM by spectroflurometry; assay type: ADME; details: isolated protein; summary of the method: as §3
# [13] = molecular target: T3, Cytochrome P450 1A2 (Homo sapiens, UniProt P05177); test: Inhibition of recombinant human microsomal CYP1A2 expressed in baculovirus infected BTI-TN-5B1-4 cell microsomes using CYP/Luciferin as substrate pre-incubated for 30 mins followed by NADPH regeneration mixture addition and measured after 30 mins by Promega P450-Glo assay; assay type: ADME
# T3 sequence (P05177 whole entry): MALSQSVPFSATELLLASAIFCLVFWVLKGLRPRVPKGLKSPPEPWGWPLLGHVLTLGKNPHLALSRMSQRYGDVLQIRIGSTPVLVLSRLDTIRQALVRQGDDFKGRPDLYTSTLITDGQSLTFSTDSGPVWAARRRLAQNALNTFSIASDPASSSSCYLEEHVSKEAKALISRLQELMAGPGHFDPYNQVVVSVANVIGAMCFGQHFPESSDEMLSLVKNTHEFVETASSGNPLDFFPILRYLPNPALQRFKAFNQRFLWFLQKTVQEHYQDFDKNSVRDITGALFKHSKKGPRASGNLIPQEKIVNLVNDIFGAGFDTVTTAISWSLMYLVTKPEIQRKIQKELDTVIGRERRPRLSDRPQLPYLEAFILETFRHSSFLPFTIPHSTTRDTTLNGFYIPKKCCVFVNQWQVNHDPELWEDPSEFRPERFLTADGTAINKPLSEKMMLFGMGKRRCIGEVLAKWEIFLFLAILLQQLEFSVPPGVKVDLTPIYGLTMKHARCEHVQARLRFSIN
# [14] = molecular target: Cytochrome P450 2D6 (Homo sapiens, UniProt P10635); test: Inhibition of recombinant human microsomal CYP2D6 expressed in baculovirus infected BTI-TN-5B1-4 cell microsomes using CYP/Luciferin as substrate pre-incubated for 30 mins followed by NADPH regeneration mixture addition and measured after 30 mins by Promega P450-Glo assay; assay type: ADME
# Sequence of Cytochrome P450 2D6 (P10635 whole entry): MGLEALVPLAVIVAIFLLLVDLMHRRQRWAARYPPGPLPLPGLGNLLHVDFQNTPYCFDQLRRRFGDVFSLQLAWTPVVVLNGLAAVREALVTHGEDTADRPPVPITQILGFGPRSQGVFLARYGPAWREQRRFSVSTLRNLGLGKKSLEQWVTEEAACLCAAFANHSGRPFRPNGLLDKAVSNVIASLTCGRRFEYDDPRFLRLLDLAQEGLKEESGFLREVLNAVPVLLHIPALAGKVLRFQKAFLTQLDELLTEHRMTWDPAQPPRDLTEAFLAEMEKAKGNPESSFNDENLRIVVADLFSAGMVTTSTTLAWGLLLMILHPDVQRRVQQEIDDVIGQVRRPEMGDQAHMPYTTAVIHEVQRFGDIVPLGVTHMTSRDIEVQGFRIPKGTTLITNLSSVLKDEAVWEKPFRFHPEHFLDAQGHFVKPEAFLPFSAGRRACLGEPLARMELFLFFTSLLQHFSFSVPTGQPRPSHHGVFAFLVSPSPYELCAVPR
# [15] = molecular target: Cytochrome P450 2C9 (Homo sapiens, UniProt P11712); test: Inhibition of recombinant human microsomal CYP2C9 expressed in baculovirus infected BTI-TN-5B1-4 cell microsomes using CYP/Luciferin as substrate pre-incubated for 30 mins followed by NADPH regeneration mixture addition and measured after 30 mins by Promega P450-Glo assay; assay type: ADME
# Sequence of Cytochrome P450 2C9 (P11712 whole entry): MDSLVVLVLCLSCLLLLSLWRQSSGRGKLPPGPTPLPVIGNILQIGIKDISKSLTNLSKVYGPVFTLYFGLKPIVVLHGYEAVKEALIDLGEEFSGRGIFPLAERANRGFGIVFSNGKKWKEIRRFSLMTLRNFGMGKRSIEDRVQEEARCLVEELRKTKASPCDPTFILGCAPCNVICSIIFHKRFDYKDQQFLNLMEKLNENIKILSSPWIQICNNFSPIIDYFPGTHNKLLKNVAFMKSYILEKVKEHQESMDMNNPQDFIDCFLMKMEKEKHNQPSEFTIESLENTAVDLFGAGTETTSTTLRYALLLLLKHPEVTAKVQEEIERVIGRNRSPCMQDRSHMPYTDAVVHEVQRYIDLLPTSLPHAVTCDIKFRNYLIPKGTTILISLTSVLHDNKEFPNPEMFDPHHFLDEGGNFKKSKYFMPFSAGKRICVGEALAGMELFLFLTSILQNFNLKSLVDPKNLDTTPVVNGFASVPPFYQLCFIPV
# [16] = molecular target: Cytochrome P450 2C19 (Homo sapiens, UniProt P33261); test: Inhibition of recombinant human microsomal CYP2C19 expressed in baculovirus infected BTI-TN-5B1-4 cell microsomes using CYP/Luciferin as substrate pre-incubated for 30 mins followed by NADPH regeneration mixture addition and measured after 30 mins by Promega P450-Glo assay; assay type: ADME
# Sequence of Cytochrome P450 2C19 (P33261 whole entry): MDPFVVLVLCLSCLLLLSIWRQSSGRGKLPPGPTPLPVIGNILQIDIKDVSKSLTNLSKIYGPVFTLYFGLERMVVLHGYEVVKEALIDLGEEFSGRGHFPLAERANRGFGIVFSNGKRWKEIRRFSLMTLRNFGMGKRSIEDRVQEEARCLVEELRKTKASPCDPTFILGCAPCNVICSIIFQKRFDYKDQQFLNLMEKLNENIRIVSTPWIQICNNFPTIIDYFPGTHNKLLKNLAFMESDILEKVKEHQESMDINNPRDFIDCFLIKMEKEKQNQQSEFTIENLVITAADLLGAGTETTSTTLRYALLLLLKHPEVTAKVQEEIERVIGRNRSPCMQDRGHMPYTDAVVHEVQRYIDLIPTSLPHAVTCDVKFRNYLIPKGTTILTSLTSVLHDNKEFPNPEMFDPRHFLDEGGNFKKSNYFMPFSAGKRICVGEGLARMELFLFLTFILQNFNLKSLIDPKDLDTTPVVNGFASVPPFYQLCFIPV
# [17] = molecular target: Cytochrome P450 3A4 (Homo sapiens, UniProt P08684); test: Inhibition of recombinant human microsomal CYP3A4 expressed in baculovirus infected BTI-TN-5B1-4 cell microsomes using CYP/Luciferin as substrate pre-incubated for 30 mins followed by NADPH regeneration mixture addition and measured after 30 mins by Promega P450-Glo assay; assay type: ADME
# Sequence of Cytochrome P450 3A4 (P08684 whole entry): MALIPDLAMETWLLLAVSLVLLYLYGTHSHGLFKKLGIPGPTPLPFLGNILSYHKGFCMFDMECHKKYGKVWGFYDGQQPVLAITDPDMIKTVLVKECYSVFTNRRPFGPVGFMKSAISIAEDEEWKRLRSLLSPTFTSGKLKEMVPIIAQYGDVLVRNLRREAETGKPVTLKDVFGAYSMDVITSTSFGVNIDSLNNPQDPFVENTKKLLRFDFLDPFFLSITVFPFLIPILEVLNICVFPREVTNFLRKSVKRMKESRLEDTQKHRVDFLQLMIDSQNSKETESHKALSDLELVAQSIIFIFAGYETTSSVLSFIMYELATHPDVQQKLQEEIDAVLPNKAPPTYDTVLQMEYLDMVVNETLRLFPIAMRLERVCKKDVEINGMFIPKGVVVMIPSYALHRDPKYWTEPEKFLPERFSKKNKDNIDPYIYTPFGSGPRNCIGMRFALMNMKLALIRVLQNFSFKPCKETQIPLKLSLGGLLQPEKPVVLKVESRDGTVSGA
# [18] = Cmax in BALB/c mouse at 1 mg/kg, iv by LC-MS/MS analysis; assay type: ADME, organism-based; parameters: dose 1 mg/kg, route intravenous; details: in vivo
# Summary of the method: (§4)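 BALB/c mice were dosed IV at 1 mg/kg or orally at 20 mg/kg. Plasma Cmax, Tmax, total AUC and half-life were determined for each route.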
# [19] = Cmax in BALB/c mouse at 20 mg/kg, po by LC-MS/MS analysis; assay type: ADME, organism-based; parameters: dose 20 mg/kg, route oral; details: in vivo; summary of the method: as §4
# [20] = Tmax in BALB/c mouse at 1 mg/kg, iv by LC-MS/MS analysis; assay type: ADME, organism-based; details: in vivo; summary of the method: as §4
# [21] = Tmax in BALB/c mouse at 20 mg/kg, po by LC-MS/MS analysis; assay type: ADME, organism-based; details: in vivo; summary of the method: as §4
# [22] = molecular target: T2, Albumin; test: Binding affinity to HSA assessed as emission maxima for free monomer at 1.25 uM to 11.25 uM by spectroflurometry; assay type: ADME; details: isolated protein; summary of the method: as §3
# [23] = Total AUC in BALB/c mouse at 1 mg/kg, iv by LC-MS/MS analysis; assay type: ADME, organism-based; parameters: dose 1 mg/kg, time AUCmax, route intravenous; details: in vivo; summary of the method: as §4
# [24] = Total AUC in BALB/c mouse at 20 mg/kg, po by LC-MS/MS analysis; assay type: ADME, organism-based; parameters: dose 20 mg/kg, time AUCmax, route oral; details: in vivo; summary of the method: as §4
# [25] = Half life in BALB/c mouse at 1 mg/kg, iv by LC-MS/MS analysis; assay type: ADME, organism-based; details: in vivo; summary of the method: as §4
# [26] = Half life in BALB/c mouse at 20 mg/kg, po by LC-MS/MS analysis; assay type: ADME, organism-based; details: in vivo; summary of the method: as §4
# [27] = molecular target: T2, Albumin; test: Binding affinity to HSA assessed as absorption maxima for aggregate at 1.25 uM to 11.25 uM by UV-visible spectrophotometry; assay type: ADME; details: isolated protein; summary of the method: as §3
# [28] = molecular target: T2, Albumin; test: Binding affinity to HSA assessed as absorption maxima for HSA-complexed monomer at 1.25 uM to 11.25 uM by UV-visible spectrophotometry; assay type: ADME; details: isolated protein; summary of the method: as §3
# [29] = Aggregation behavior in phosphate buffer at pH 8 assessed as increase in absorption spectra at 1.25 uM to 11.25 uM by UV-visible spectrophotometry; assay type: physicochemical; details: pH 8, 1.25 µM; summary of the method: as §3
# [30] = Aggregation behavior in phosphate buffer at pH 8 assessed as increase in emission spectra at 1.25 uM to 11.25 uM by spectroflurometry; assay type: physicochemical; details: pH 8, 1.25 µM; summary of the method: as §3
# [31] = Aggregation behavior in phosphate buffer at pH 8 assessed as dimerization equilibrium constant at 1.25 uM to 11.25 uM by UV-visible spectrophotometry; assay type: physicochemical; details: pH 8, 1.25 µM; summary of the method: as §3
# [32] = molecular target: T2, Albumin; test: Binding affinity to HSA assessed as absorption maxima for free monomer at 1.25 uM to 11.25 uM by UV-visible spectrophotometry; assay type: ADME; details: isolated protein; summary of the method: as §3
compound,measurement,setting,value
O=c1c(O)c(-c2ccc3c(c2)OCO3)oc2cc(Cl)ccc12,inhibition of growth at 10 µM,[1],83%
same,EC50,[2],3.8 µM
same,CC50,[3],< 12.5 µM
same,selectivity ratio,[4],3
same,inhibition (INH),[5],Not Active
same,Activity,[6],Non-Toxic
same,"viability at 48 h, 10 µM",[7],< 0%
COc1ccc2c(=O)c(O)c(-c3ccc4c(c3)OC(F)(F)O4)oc2c1,inhibition of growth at 10 µM,[1],47%
same,EC50,[2],> 10 µM
same,CC50,[3],> 100 µM
same,inhibition (INH),[5],Not Active
same,Activity,[6],Non-Toxic
Cc1ccc2oc(-c3ccc4c(c3)OCO4)c(O)c(=O)c2c1,inhibition of growth at 10 µM,[1],99%
same,EC50,[2],4.1 µM
same,CC50,[3],< 12.5 µM
same,selectivity ratio,[4],3
same,inhibition (INH),[5],Not Active
same,Activity,[6],Non-Toxic
COc1ccc2c(=O)c(O)c(-c3ccc4c(c3)OCO4)oc2c1,CC50,[3],> 100 µM
same,selectivity ratio,[4],250
same,selectivity ratio,[8],> 250
same,inhibition (INH),[5],Not Active
same,Kb,[9],2.5 ×10⁵ /M
same,Activity,[6],Non-Toxic
same,IC50,[10],> 100 µM
same,Activity,[11],560 nm
same,Activity,[12],540 nm
same,IC50,[13],0.4 µM
same,IC50,[14],0.05 µM
same,IC50,[15],1.6 µM
same,IC50,[16],1.5 µM
same,IC50,[17],6 µM
same,Cmax,[18],1080 nM
same,Cmax,[19],910 nM
same,Tmax,[20],1 h
same,Tmax,[21],0.5 h
same,Activity,[22],475 nm
same,AUC,[23],9.99 µM·h
same,AUC,[24],8.65 µM·h
same,half-life,[25],19.8 h
same,half-life,[26],45.4 h
same,Activity,[27],325 nm
same,Activity,[28],360 nm
same,Activity,[29],Active
same,Activity,[30],Active
same,Ke,[31],1.8 ×10⁵ /M
same,Activity,[32],360 nm
O=c1c(O)c(-c2ccc3c(c2)OCO3)oc2ccccc12,inhibition of growth at 10 µM,[1],100%
same,EC50,[2],2.9 µM
same,CC50,[3],12.5 to 25 µM
same,selectivity ratio,[4],4
same,inhibition (INH),[5],Not Active
same,Activity,[6],Non-Toxic
CCCOc1c(-c2ccc3c(c2)OCO3)oc2cc(OC)ccc2c1=O,inhibition of growth at 10 µM,[1],20%
same,EC50,[2],> 10 µM
same,CC50,[3],12.5 to 25 µM
same,inhibition (INH),[5],Not Active
same,Activity,[6],Non-Toxic
O=c1c(O)c(-c2ccc3c(c2)OCO3)oc2cc(F)ccc12,inhibition of growth at 10 µM,[1],98%
same,EC50,[2],2.4 µM
same,CC50,[3],< 12.5 µM
same,selectivity ratio,[4],8
same,inhibition (INH),[5],Not Active
same,Activity,[6],Non-Toxic
CCOc1c(-c2ccc3c(c2)OCO3)oc2cc(OC)ccc2c1=O,inhibition of growth at 10 µM,[1],18%
same,EC50,[2],> 10 µM
same,CC50,[3],50 to 100 µM
same,inhibition (INH),[5],Not Active
same,Activity,[6],Non-Toxic
O=c1c(O)c(-c2ccc3c(c2)OCO3)oc2ccc(Cl)cc12,inhibition of growth at 10 µM,[1],13%
same,CC50,[3],< 12.5 µM
same,inhibition (INH),[5],Not Active
same,Activity,[6],Non-Toxic
CCCCC(=O)Oc1c(-c2ccc3c(c2)OCO3)oc2cc(OC)ccc2c1=O,inhibition of growth at 10 µM,[1],100%
same,EC50,[2],0.6 µM
same,CC50,[3],< 12.5 µM
same,selectivity ratio,[4],22
same,inhibition (INH),[5],Not Active
same,Activity,[6],Non-Toxic
COc1ccc2c(=O)c(O)c(-c3ccc4c(c3)OCCO4)oc2c1,inhibition of growth at 10 µM,[1],71%
same,EC50,[2],> 10 µM
same,CC50,[3],50 to 100 µM
same,inhibition (INH),[5],Not Active
same,Activity,[6],Non-Toxic
